High-throughput results as filed in PubChem BioAssay.
GSIS activator: primary screen for activators of insulin secretion dependent on glucose, INS-1E cells, GLuc reporter luminescence; INS-1E GLuc reporter insulin secretion, 2-3 h; hit rate 0.61% among 370,000; AID 743287; activation, % at 16.6 µM;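 active means lowest replicate activation of at least 40%, so every replicate reaches that level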;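 further: 0% = median of neutral control wells and 100% = median of IBMX positive control wells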
RAD52 anneal inh: RAD52 (human) annealing inhibition | P43351 | recombinant RAD52 DNA annealing, FRET fluorescence | inhibition, % at 18.7 µM | hit rate 0.46% among 360,000 | AID 651710;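 active means every replicate showing at least 50% inhibition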
RAD54 inh: inhibitors of human RAD54 branch migration; Q92698; RAD54 Holliday junction branch migration, FAM/BHQ fluorescence; inhibition, % at 10.4 µM; hit rate 0.14% among 360,000; AID 602329;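 active means mean normalized replicate activity at least 40 and at least half of replicates scoring 40 or more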;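 further: 0% = median of neutral control wells and 100% = median of positive control wells; inhibitors cause a drop in the FAM fluorescence signal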
AF4-AF9 inh: blocks AF4 peptide binding to human AF9; P42568; hit rate 0.47% among 350,000; AlphaScreen, biotin-AF4 peptide binding to FLAG-AF9; inhibition, % at 10 µM;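 active means every replicate reaching a set inhibition limit, whatever the replicate mean, cut at about 25% in these data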;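 further: 0% = plate neutral control median and 100% = total signal loss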
Target sequence (P42568 whole entry, looked up): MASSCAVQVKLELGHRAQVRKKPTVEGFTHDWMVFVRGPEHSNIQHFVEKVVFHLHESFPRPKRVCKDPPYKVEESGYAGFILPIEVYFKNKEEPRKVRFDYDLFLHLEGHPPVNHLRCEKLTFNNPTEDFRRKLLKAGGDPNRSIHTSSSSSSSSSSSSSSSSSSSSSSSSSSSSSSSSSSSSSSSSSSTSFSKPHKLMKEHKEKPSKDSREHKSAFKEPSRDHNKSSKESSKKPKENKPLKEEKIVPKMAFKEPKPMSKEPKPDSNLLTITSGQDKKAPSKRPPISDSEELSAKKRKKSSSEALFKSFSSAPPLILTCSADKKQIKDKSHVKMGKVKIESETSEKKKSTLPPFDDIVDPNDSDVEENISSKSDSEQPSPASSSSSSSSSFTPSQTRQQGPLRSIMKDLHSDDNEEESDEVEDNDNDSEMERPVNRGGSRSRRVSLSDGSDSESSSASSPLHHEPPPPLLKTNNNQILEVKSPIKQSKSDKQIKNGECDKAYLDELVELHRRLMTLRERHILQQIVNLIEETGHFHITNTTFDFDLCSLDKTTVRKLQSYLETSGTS
S100A4 MyoIIA: blocks human S100A4 binding to myosin IIA peptide; P26447; S100A4/TAMRA-MyoIIA peptide fluorescence polarization; inhibition, % at 10.7 µM; hit rate 0.14% among 360,000;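 active means mean inhibition of at least 70% across replicates, with every replicate also reaching that level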
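Material: S100A4 monomer (human). Medium: Calcium-containing HEPES buffer, pH 7.2. Probe or stimulus: labelled myosin peptide probe, 5 nM. Compound dosing: one concentration per compound. Timing: polarization read 5 min after assay mix addition, stable 5–60 min. Benchmarks: DMSO as neutral control, TFP as positive control.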
An asterisk follows results filed as active; i = inactive; ? = inconclusive; · = no result shown. An excerpt weighted towards active compounds, which were near 1.3% of everything screened.

SMILES	GSIS activator	RAD52 anneal inh	RAD54 inh	AF4-AF9 inh	S100A4 MyoIIA
CCOc1ccc(C(=O)Nc2ccc(NC(=O)c3cccs3)cc2)cc1[N+](=O)[O-]	104*	·	-8	·	·
O=C(Nc1ccc(NC(=O)c2cccs2)cc1)c1ccc2c(c1)OCO2	47*	-15	2	4	1
COC(=O)c1cccc(N/C=C(\[N+](=O)[O-])S(=O)(=O)c2ccccc2)c1	51*	-15	-6	0	-13
CCN(CC)CCNC(=O)c1ccc(NC(=O)/C=C/c2cc(OC)c(OC)c(OC)c2)cc1	1	24	62*	8	-4
CN(Cc1ccccc1)c1ncnc2[nH]ncc12	40*	-19	-2	3	-5
Cc1c(Cc2ccccc2)sc(NC(=O)C(C)(C)C)c1C(N)=O	46*	-30	·	2	0
Cc1ccccc1-c1ccc2c(c1)O[C@@H](CN(C)C(=O)C1CC1)[C@@H](C)CN([C@H](C)CO)S2(=O)=O	-5	7	-4	0	6
CC(=O)c1ccc(NC(=O)C[n+]2cccc(C)c2)cc1	·	3	-9	-1	-7
COc1cccc(NC(=O)N[C@H]2CC[C@@H](CC(=O)Nc3ccccc3)O[C@H]2CO)c1	-9	9	-4	2	3
COc1ccc(/C=N/Nc2cc(C)nc3ccccc23)cc1	-16	91*	97*	17	-8
COc1ccc(-c2ccc(C3[C@@H]4CN(S(=O)(=O)c5ccccc5C)C[C@H]3N4)cc2)cc1 (some centres undefined)	2	·	·	·	·
C[C@@H]1CN([C@H](C)CO)C(=O)c2c(c3ccccc3n2C)-c2ccccc2CO[C@H]1CN(C)S(=O)(=O)c1ccc(C#N)cc1	1	26	-2	5	10
COc1ccc2c3c(n(C)c2c1)[C@@H](CO)NCC31CN(Cc2ccccc2Cl)C1	16	6	·	39*	2
COC(=O)c1sccc1NC(=O)C1CC(C)=C(C)CC1C(=O)O (centres undefined)	-14	-14	·	30*	-10
COC(=O)[C@]12C[C@H](CC(=O)N3CCCC3)C(=O)N(CCC3=CCCCC3)C1=C[C@H](C(C)(C)C)O[C@@H]2C	294*	5	·	6	-2
C/C=C1\COC(C(=O)NCc2ccccc2)(C(F)(F)F)C=C1C=C(C)C (centres undefined)	112*	-22	0	5	-14
CC(=O)Nc1ccc2c(c1)C(=O)N(C)[C@H]1CC[C@@H](CC(=O)NCc3ccc(F)cc3)O[C@@H]1CO2	-2	10	3	-1	16
C[C@@H]1CN([C@@H](C)CO)C(=O)Cc2cc(NC(=O)C3CC3)ccc2O[C@@H]1CN(C)Cc1ccc(-c2ccccc2)cc1	-10	-11	-3	-3	31
Cc1c(Br)c([N+](=O)[O-])nn1CC(=O)Nc1sc2c(c1C(=O)OC(C)C)CCCC2	46*	·	-9	·	·
COCCn1c(=S)[nH]c2sc3c(c2c1=O)CCCC3	45*	-13	-9	1	0
C[C@@H]1CCCCO[C@@H](CN(C)CC2CCCCC2)[C@H](C)CN([C@H](C)CO)C(=O)c2cc(NC(=O)c3ccccc3)ccc2O1	-5	13	-1	27*	6
Cc1ccc(-n2c(-c3ccccc3)c[nH]c2=S)cc1	5	-3	·	8	-2
COCC(=O)N1C[C@@H](C)[C@@H](OC)CN(C)C(=O)c2cc(NC(=O)c3cnccn3)ccc2OC[C@H]1C	8	15	-9	0	-3
COc1ccc2c3c([nH]c2c1)[C@@H](CO)N(C(=O)CN1CCOCC1)CC31CN(CC2CCCC2)C1	5	15	·	7	7
C[C@@H]1CN([C@H](C)CO)S(=O)(=O)c2ccc(C#Cc3ccc(F)cc3)cc2O[C@@H]1CN(C)C	-17	37	2	9	-9
SMILES	GSIS activator	RAD52 anneal inh	RAD54 inh	AF4-AF9 inh	S100A4 MyoIIA
C[C@H]1CCCCO[C@@H](CN(C)C(=O)CCCN(C)C)[C@@H](C)CN([C@@H](C)CO)C(=O)c2cc(NC(=O)Nc3ccc(F)cc3)ccc2O1	13	52*	11	9	5
Cc1ccc2nc(SCC(=O)NCc3cccs3)c(C#N)cc2c1	54*	·	-1	·	·
O=C(NCC[C@H]1CC[C@@H](NC(=O)C2CCCCC2)[C@H](CO)O1)Nc1ccc(Cl)cc1	-9	-5	2	8	22
O=C(c1ccccc1F)N1C[C@@H]2O[C@H](CNS(=O)(=O)c3ccccc3)CC[C@@H]21	·	59*	·	-4	-37
C[C@H]1CN([C@@H](C)CO)C(=O)c2c(c3ccccc3n2C)-c2ccccc2CO[C@@H]1CN(C)C(=O)CCN(C)C	3	59*	8	-3	9
Cc1nnc(N/N=C/c2cc(C)n(-c3ccc(F)cc3)c2C)n1N	·	19	·	54*	-2
CC(=O)c1cccc(-c2cnc3c(NC=O)cc(-c4ccccc4)cn23)c1	-4	-85	3	0	-25
C[C@@H]1CN([C@@H](C)CO)S(=O)(=O)c2ccc(C#CC3CC3)cc2O[C@@H]1CN(C)C(=O)c1cccnc1	-3	-6	1	-3	10
O=c1c2ccccc2sn1-c1ccccc1	256*	·	-3	·	·
CC(=O)Nc1sc(N/N=C\c2cccc(Cl)c2)nc1-c1cccs1	68*	·	·	·	·
CC(C)NC(=O)N(C)C[C@@H]1Oc2c(NC(=O)c3cnccn3)cccc2C(=O)N([C@H](C)CO)C[C@@H]1C	15	2	6	-2	-5
C[C@H](CO)N1C[C@H](C)[C@H](CN(C)Cc2ccc(Oc3ccccc3)cc2)Oc2ccc(N(C)C)cc2C1=O	-25	11	-6	52*	-1
COc1cccc(OCCCn2cc(/C=C3/C(=N)N4C=C(C)SC4=NC3=O)c3ccccc32)c1	31	-100	·	5	-1
COc1ccccc1CNC(=O)C[C@H]1CC[C@H](NC(=O)CN(C)C)[C@H](CO)O1	0	-8	5	-2	-2
CCN(CC)c1ccc(/C=C/c2cccc[n+]2C)c(OC)c1	-49	i	-333	10	?
Cc1cc(N=Cc2c(O)n(-c3ccc(C)c(C)c3)c(=O)c3ccccc23)no1	-6	·	·	·	·
O=[N+]([O-])c1ccccc1S(=O)(=O)Nc1ccc(-c2ccc3nncn3n2)cc1	49*	-11	·	-1	-2
COc1ccccc1CN1[C@H](CO)[C@H]2c3ccccc3N(C(=O)c3cccnc3)C[C@H]21	8	13	9	-6	130*
c1ccc(Oc2ccccc2-c2cc(NCCc3cccnc3)n3nccc3n2)cc1	53*	-14	16	-1	10
CC[n+]1ccccc1/C=C/c1ccc(N(C)C)cc1	-76	-225	-54	4	-75
Cc1ccc(Cc2c(C)nc3nc(SCC(=O)NCCCN4CCCCCC4)nn3c2C)cc1	-20	32	·	33*	0
CN=c1scc(-c2ccccc2F)n1/N=C/c1ccc(O)c(O)c1O	-6	-10	-4	?	3
